Screens as filed in PubChem.
Kir21 block – blocks the mouse Kir2.1 inward-rectifier potassium channel; AID 1672; 310,000 tested, 0.85% active; B-score at 10 µM; P35561; HEK293-Kir2.1, FluxOR thallium flux fluorescence; active compounds read low;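 active means fluorescence ratio B-score at or below minus 3 SD of library scores, with starting-brightness B-score within 2 SD, cut at about -4.2 in these data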;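 further: channel flux triggered by added potassium and thallium sulfate stimulus; B-score of peak minus minimum fluorescence over baseline after thallium stimulus; more negative B-score means stronger Kir2.1 block with less thallium influx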
TRPC4 inh – blocks the mouse TRPC4 cation channel. HEK293 TRPC4beta/mu-opioid, DAMGO-evoked Fluo4 calcium flux; active compounds read low. AID 2247. 300,000 tested, 0.39% active. B-score at 10 µM. Q9QUQ5;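 active means B-score over 3 SD under the library average, no early fluorescence shift, positive overall ratio signal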
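System: stable TRPC4beta/mu-opioid receptor HEK293 cells; Dosing: single-point compound dosing; Measured by: Fluo4 Ca2+ flux fluorescence; Read-out basis: per-well B score of integrated baseline-normalized Fluo4 ratio.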
TRPC4 PAM – allosterically enhances the mouse TRPC4 cation channel; HEK293 TRPC4beta/mu-opioid, DAMGO EC20, Fluo-4 Ca2+ flux; active compounds read high; B-score at 10 µM; 310,000 tested, 0.42% active; Q9QUQ5;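 active means B-score of calcium response area above 5 SD of library B-scores, with initial fluorescence ratio within 5 SD of library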
TRPC4 act – TRPC4 (mouse) channel activation; HEK293 TRPC4beta/mu-opioid, Fluo4 calcium fluorescence; active compounds read high; B-score at 10 µM; 310,000 tested, 0.49% active; AID 2237;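 active means B-score above 5 SD of library B-scores, and initial fluorescence ratio not above library mean plus 5 SD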;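 further: positive B-score marks a calcium rise read as TRPC4 activation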
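system = HEK293 cells stably co-expressing mouse TRPC4beta and mu-opioid receptor | schedule = Fluo4 dye loading 45 min at room temperature, 110 s recording | measure = B-scored integrated calcium fluorescence ratio | signal = Fluo4 calcium-sensitive dye fluorescence, kinetic, 1 Hz baseline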
TRPC6 inhibitor – blocks the mouse TRPC6 cation channel; Q61143; HEK293-TRPC6, membrane potential dye, ACh-evoked depolarization; active compounds read low; B-score at 10 µM; 310,000 tested, 1.1% active;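 active means B-score under library mean minus 3 SD, initial fluorescence not abnormally high, positive integrated signal ratio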;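 further: B-score derived from integrated fluorescence ratio over the kinetic read; more negative B-score means stronger inhibition of depolarization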
TRPC6 activator – mouse TRPC6 channel activation; Q61143; HEK293-TRPC6 membrane potential dye fluorescence; active compounds read high; B-score at 10 µM; 310,000 tested, 0.13% active; AID 2550;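 active means B-score of the integrated fluorescence ratio above library mean plus 3 SD, and starting fluorescence ratio within library mean plus 5 SD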;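 further: higher score means more depolarization so channel activation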
Of the large screens only hits and unclear results are named; the others gave an inactive call. In the library only some 2.9% were active in any assay of this set; here they are far more common.

Cc1ccc(CC(=O)N2CCN(Cc3ccccc3)CC2)cc1	none
Cc1nc2cc([N+](=O)[O-])ccc2c(=O)n1-c1ccc(Br)cc1	none
O=C(COC(=O)c1ccc(O)cc1)Nc1ccc(Cl)cc1C(=O)c1ccccc1	none
O=C(O)COc1ccc(Cl)cc1Cl	none
OC(CC#CCN1CCCCCC1)(c1ccccc1)C1CCCC1 (centres undefined)	none
CCCC(=O)NC(Oc1ccc(OC)cc1)C(Cl)(Cl)Cl (centres undefined)	Kir21 block -5.67
CCOc1c(Cl)cc(CNCCc2c[nH]c3ccccc23)cc1OC	TRPC4 act 53
O=c1c2ccccc2nc(-c2ccc(Cl)cc2Cl)n1-c1nccs1	none
Cc1ccccc1CN1CCN(Cc2ccccc2)CC1	Kir21 block -4.65
NC(=O)OCCSc1nnc(-c2cccc(C(N)=S)c2)o1	none
c1ccc(C2NCCc3[nH]cnc32)cc1 (centres undefined)	none
N#CC(CCN1CCOCC1)(c1ccccc1)c1ccccc1	none
COc1ccc(C2NCCc3[nH]cnc32)cc1 (centres undefined)	TRPC4 act 175
CCCCC/C(=N/O)c1c(C)[nH]c2ccccc12	none
CCOc1cc(CNCCc2c[nH]c3ccccc23)cc(Cl)c1OCC	Kir21 block -7.58, TRPC4 act 46
CN(C)C(=O)Oc1c(Cl)cc(Cl)c2ccccc12	none
Oc1c(Br)cc(Br)cc1CN1CCN(Cc2ccccc2)CC1	TRPC4 PAM 20
O=C(c1ccc(C(F)(F)F)cc1)C1CCCN(Cc2ccncc2)C1 (centres undefined)	TRPC4 act 51
CCC(=O)C(CCN1CCOCC1)(c1ccccc1)c1ccccc1	TRPC4 act 62
O=P(Nc1ccccc1)(Nc1ccccc1)Oc1ccc(Cl)cc1	TRPC4 PAM 10
CCN1CCN(C(=O)Cc2ccccc2OC)CC1	TRPC4 act 79
CCOC(=O)c1cc(C)n(CCc2cnc[nH]2)c1C	TRPC4 act 138
c1ccc2nc(OCCN3CC3)ccc2c1	TRPC4 PAM 18
CC(C)(C)NC(=S)/N=C(\N)N[N+](=O)[O-]	none
Cc1cc(C(=O)Nc2ccc3c(c2)OCCO3)nn1C(C)(C)C	none
COCCNCCOc1ccc(C(C)(C)c2ccccc2)cc1	Kir21 block -11.6
CC/C(=N\Nc1ccccc1)c1c(O)n(C)c(=O)n(C)c1=O	TRPC4 inh -6, TRPC4 PAM 13
Cc1cccc2c1=NC(=O)/C(=C/c1c(O)[nH]c(=O)[nH]c1=O)C=2	none
O=c1cccc2n1CC1CC2CN(Cc2cccc(Cl)c2Cl)C1 (centres undefined)	Kir21 block -7.81
CNC(C)Cc1ccccc1Sc1ccc(O)cc1 (centres undefined)	TRPC4 inh -6
COc1ccc(C(C)=O)cc1CC(C(=O)c1ccc(C)cc1)N(C)C (centres undefined)	none
O=C1NC(=O)N(c2ccc3c(c2)OCO3)C(=O)/C1=C/c1ccc(N2CCCCC2)o1	Kir21 block -4.29
O=C(c1cccc(C(F)(F)F)c1)C1CCCN(Cc2ccccc2O)C1 (centres undefined)	TRPC4 inh -9
Cc1ncc(CN2CCCC(C(=O)c3ccc(C(C)(C)C)cc3)C2)s1 (centres undefined)	none
COc1c(C=C2C(=O)NC(=O)NC2=O)c(CCN(C)C(=O)c2ccccc2)cc2c1OCO2	Kir21 block -4.51
CN(C)CCn1cnc2ccccc21	TRPC4 PAM 15
CC(N)Cc1c[nH]c2ccc(Cl)cc12 (centres undefined)	TRPC4 PAM 13
O=C(c1ccc(N2CCCCC2)c([N+](=O)[O-])c1)N1CCC2(CC1)OCCO2	none
CC1CN(c2ccc([N+](=O)[O-])cc2Cl)CCN1 (centres undefined)	TRPC4 PAM 66, TRPC4 act 63
COc1cccc(NP(=O)(Oc2ccc(Cl)cc2)Oc2ccc(Cl)cc2)c1	none
COc1ccccc1CC(=O)N1CCN(CCc2ccccc2)CC1	TRPC4 act 119
O=Cc1cn(Cc2c(F)cccc2Cl)c2ccccc12	none
CN1CCN(c2ccc([N+](=O)[O-])cc2Cl)CC1	TRPC4 PAM 27
C[C@]12CC[C@@H](O)C[C@H]1CC[C@@H]1[C@@H]2CC[C@]2(C)C(=O)CC[C@@H]12	none
CC(Cc1ccccc1)NC(N)=O (centres undefined)	none
CC(C)(C)c1nc(N2CCN(C(=O)c3ccco3)CC2)c2nnn(Cc3ccccc3Cl)c2n1	none
c1ccc2oc(N3CCNCC3)nc2c1	TRPC4 PAM 44, TRPC4 act 72
CCN1/C(=C\C=C\C2=[N+](CC)c3ccccc3C2(C)C)C(C)(C)c2ccccc21	none
Cc1ccc(C2N3CCCN23)cc1 (centres undefined)	none
Cc1[nH]c2ccc(OC(F)(F)F)cc2c1CCNCc1ccc(Cl)cc1	Kir21 block -7.16
CC(N)Cc1c[nH]c2cc3c(cc12)OCCO3 (centres undefined)	TRPC4 act 143
O=C(COC(=O)Cc1ccccc1)NC12CC3CC(CC(C3)C1)C2	none
CCOc1cccc(CNCCc2c(C)[nH]c3ccc(OC(F)(F)F)cc23)c1O	Kir21 block -13.1
Brc1ccc2c(c1)C(OC1CN3CCC1CC3)c1ccccc1CS2 (centres undefined)	Kir21 block -8.91, TRPC4 PAM 29
Cc1ccc(N=Cc2c(O)n(C)c(=O)n(C)c2=O)cc1	none
NC(N)=N/N=C/c1cn(-c2ccccc2)nc1-c1cccs1	Kir21 block -9.28, TRPC4 act 97
N=c1c2c(n(Cc3ccc(Cl)cc3Cl)c3c1CCC3)CCCC2	TRPC6 inhibitor -5.12
COc1ccc(-[n+]2c(-c3ccccc3)cc(-c3ccccc3)cc2-c2ccccc2)cc1	Kir21 block -7.51
COc1ccccc1N(CC(=O)NC1CCCCC1)C(=O)c1cnn(C(C)C)c1	none
COc1ccc(CN2C(=O)NC(=O)/C(=C\c3cc(OC)c(OC)c(OC)c3)C2=O)cc1	none
CCOc1ccc(C(C)=O)cc1Cn1ccsc1=N	TRPC4 inh -5
Cc1cc(OC(=O)N(C)C)nc(SCc2c(Cl)cccc2Cl)n1	TRPC4 PAM 11
Oc1ccc(-[n+]2c(-c3ccccc3)cc(-c3ccccc3)cc2-c2ccccc2)cc1	Kir21 block -10.2
CC1CN(c2cc([N+](=O)[O-])ccc2Cl)CC(C)N1 (centres undefined)	none
CN1C(=O)C(=Cc2ccc(SC3CCCCC3)o2)C(=O)N(C)C1=O	none
Fc1ccc(Cn2nnnc2C(c2ccc(Cl)cc2)N2CC=C(c3ccc(F)cc3)CC2)cc1 (centres undefined)	none
Cc1ccccc1NS(=O)(=O)c1ccc(OCC(=O)N2CCN(C)CC2)cc1	none
COc1cccc(CNCCc2c[nH]c3ccccc23)c1	none
